Consider three molecules from ChEMBL document CHEMBL1145811, “Synthesis and antibacterial activity of a novel series of acylides: 3-O-(3-pyridyl)acetylerythromycin A derivatives” (J Med Chem, 2003).

Data set [1] has as its system Mus musculus. As to the kind of experiment: Effective dose in vivo, in mouse inoculated intraperitoneally with 7.05*10e2 CFU of erythromycin susceptible strain Streptococcus pneumoniae IID553. Format: functional. The settings on record: ip. In outline: (§1)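 Mouse protection test: mice were infected intraperitoneally with erythromycin-susceptible S. aureus Smith or S. pneumoniae IID553. Compounds were given orally 1 h after inoculation.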

For data set [2], the system named is Mus musculus. Nature of the data set: Survival rate of mouse inoculated intraperitoneally with 5.05*10e7 CFU of erythromycin-susceptible strain Streptococcus pneumoniae IID553 after treatment with 3 mg of compound. The class given is functional. In outline: (§2)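 Mouse protection test: mice were infected intraperitoneally with 5.05 × 10^7 CFU/mouse, then given the macrolide orally 1 h after inoculation. Survival was recorded as the read-out.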

The test system of data set [3] is Mus musculus. As to the kind of experiment: Effective dose in vivo, in mouse inoculated intraperitoneally with 5.09*10e7 CFU of erythromycin susceptible strain Staphylococcus aureus Smith. The class given is functional. The settings on record: ip. In outline:
as §1

The test system of data set [4] is Streptococcus pneumoniae. Nature of the data set: In vitro minimum inhibitory concentration for antibacterial activity against Streptococcus pneumoniae 211 (MLSb-resistant strain encoded by the erm(B) gene). The class given is functional. In outline:
(§3)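 Agar dilution MIC determined by the Japan Society of Chemotherapy standard method for aerobic bacteria.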

The test system of data set [5] is Streptococcus pneumoniae. Nature of the data set: In vitro minimum inhibitory concentration for antibacterial activity against Streptococcus pneumoniae 210 (efflux-resistant strain encoded by the mef(A) gene). Format: functional. In outline: as §3
Data set [6] has as its system Streptococcus pneumoniae. Nature of the data set: In vitro minimum inhibitory concentration for antibacterial activity against erythromycin susceptible strain Streptococcus pneumoniae IID553. Format: functional.
The subject of data set [7] is Staphylococcus aureus. Nature of the data set: In vitro minimum inhibitory concentration for antibacterial activity against erythromycin susceptible strain Staphylococcus aureus Smith. Format: functional.
The test system of data set [8] is Streptococcus pneumoniae. Nature of the data set: In vitro minimum inhibitory concentration for antibacterial activity against erythromycin-susceptible strain Streptococcus pneumoniae IID553. The class given is functional. In outline:
(§4)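 MIC by agar dilution following the Japan Society of Chemotherapy standard method for aerobic bacteria. S. aureus 209P-JC and S. pneumoniae IID553 are erythromycin-susceptible strains.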

For data set [9], the system named is Staphylococcus aureus. Nature of the data set: In vitro minimum inhibitory concentration for antibacterial activity against Staphylococcus aureus B1 (inducibly MLSb-resistant strain encoded by the erm(C) gene). Format: functional. In outline: as §3
Data set [10] relates to Mus musculus. As to the kind of experiment: Survival rate of mouse inoculated intraperitoneally with 5.05*10e7 CFU of erythromycin-susceptible strain Streptococcus pneumoniae IID553 after treatment with 0.3 mg of compound. Format: functional. In outline:
as §2

The subject of data set [11] is Staphylococcus aureus. Nature of the data set: In vitro minimum inhibitory concentration for antibacterial activity against Staphylococcus aureus SR138 (constitutively MLSb-resistant strain encoded by the erm(A) gene). Format: functional. In outline:
as §3

Data set [12] relates to Haemophilus influenzae. As to the kind of experiment: In vitro minimum inhibitory concentration for antibacterial activity against Haemophilus influenzae ATCC 43095 (ampicillin-susceptible strain that does not produce beta-lactamase). The class given is functional. In outline:
as §3

The test system of data set [13] is Haemophilus influenzae. As to the kind of experiment: In vitro minimum inhibitory concentration for antibacterial activity against Haemophilus influenzae ATCC 33533 (ampicillin-resistant strain that produces beta-lactamase). Format: functional. In outline:
as §3

The test system of data set [14] is Staphylococcus aureus. As to the kind of experiment: In vitro minimum inhibitory concentration for antibacterial activity against erythromycin-susceptible strain Staphylococcus aureus […]. The class given is functional. In outline:
as §4

Data set [15] concerns Mus musculus. As to the kind of experiment: Effective dose in vivo, in mouse inoculated intraperitoneally with 1.47*10e3 CFU of erythromycin susceptible strain Streptococcus pneumoniae IID553. The class given is functional. The settings on record: ip. In outline:
as §1

Data set [16] in a line: Maximum concentration in the lung of mice following a single oral dose of 10 mg/kg (data represent mean in 3 mice). The class given is ADME, organism-based. The arrangement: dose 10 mg/kg, route oral. The following applies: mouse. In outline: (§5)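 Mice received a single 10 mg/kg oral dose. Serum and lung were sampled for drug levels. Cmax is in µg/mL and AUC over 0–8 h is in µg·h/mL. Values are the mean of three mice.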

Data set [17] relates to Mus musculus. Nature of the data set: Effective dose in vivo, in mouse inoculated intraperitoneally with 5.80*10e7 CFU of erythromycin susceptible strain Staphylococcus aureus Smith. The class given is functional. The settings on record: ip. In outline:
as §1

Data set [18] is described as follows: Maximum concentration in the serum of mice following a single oral dose of 10 mg/kg (data represent mean in 3 mice). The class given is ADME, organism-based. Set-up: dose 10 mg/kg, route oral. The following applies: mouse. In outline:
as §5

Data set [19] can be described thus: Area under the curve was determined for the compound from the lung of mice following a single oral dose of 10 mg/kg (data represent mean in 3 mice). Format: ADME, organism-based. The arrangement: dose 10 mg/kg, route oral. The following applies: mouse, read-out: AUC 0-8. In outline:
as §5

A short description of data set [20]: Area under the curve was determined for the compound from the serum of mice following a single oral dose of 10 mg/kg (data represent mean in 3 mice). The class given is ADME, organism-based. The arrangement: dose 10 mg/kg, route oral. The following applies: mouse, read-out: AUC 0-8. In outline: as §5

Converted amounts (≈) assume the structure as drawn.

For orientation: ED50 means the dose that gives a 50% effect, or the effect in half of the subjects. In the case of `CC[C@H]1OC(=O)[C@H](C)[C@@H](O[C@H]2C[C@@](C)(OC)[C@@H](O)[C@H](C)O2)[C@H](C)[C@@H](O[C@@H]2O[C@H](C)C[C@H](N(C)C)[C@H]2O)[C@](C)(O)C[C@@H](C)CN(C)[C@H](C)[C@@H](O)[C@]1(C)O` [AZITHROMYCIN], the 50% effective dose (ED50) was found to be 13.9 mg/kg with Mus musculus [1] and 15.7 mg/kg with Mus musculus [3]. Also, the values for the Survival rate with Mus musculus [2] and in the data set on Mus musculus [10] were 100% and 50%, respectively. The MIC in the data set with Streptococcus pneumoniae [4] was above 100 µg/mL; in the data set on Streptococcus pneumoniae [5] it was 0.78 µg/mL (≈ 1.04 µM); with Streptococcus pneumoniae [6], 0.1 µg/mL (≈ 0.134 µM); against Staphylococcus aureus [7], 0.78 µg/mL (≈ 1.04 µM); in the data set with Streptococcus pneumoniae [8], 0.1 µg/mL (≈ 0.134 µM); against Staphylococcus aureus [9] it was above 100 µg/mL. The MIC in the data set with Staphylococcus aureus [11] is above 100 µg/mL; with Haemophilus influenzae [12], 1.56 µg/mL (≈ 2.08 µM); in the data set with Haemophilus influenzae [13], 1.56 µg/mL (≈ 2.08 µM); against Staphylococcus aureus [14] it was 0.39 µg/mL (≈ 0.521 µM).
As a reminder, the Cmax is the highest concentration seen after dosing. By AUC is commonly meant concentration integrated over time. With `CC[C@H]1OC(=O)[C@H](C)[C@@H](O[C@H]2C[C@@](C)(OC)[C@@H](O)[C@H](C)O2)[C@H](C)[C@@H](O[C@@H]2O[C@H](C)C[C@H](N(C)C)[C@H]2O)[C@](C)(OC)C[C@@H](C)C(=O)[C@H](C)[C@@H](O)[C@]1(C)O` [CLARITHROMYCIN], the Survival rate with Mus musculus [2] is listed as 100%; in the data set with Mus musculus [10] it was 50%. The ED50 was found to be 13.5 mg/kg in the data set on Mus musculus [15] and 7.6 mg/kg in the data set on Mus musculus [17]. Besides, the values for the Cmax in data set [16] and in data set [18] were 14100 ng/mL and 1210 ng/mL, respectively. Besides, the MIC in the data set with Streptococcus pneumoniae [4] was above 100 µg/mL; with Streptococcus pneumoniae [5], 0.78 µg/mL (≈ 1.04 µM); in the data set on Streptococcus pneumoniae [6], 0.025 µg/mL (≈ 0.0334 µM); in the data set with Staphylococcus aureus [7], 0.2 µg/mL (≈ 0.267 µM); in the data set on Streptococcus pneumoniae [8] it was 0.05 µg/mL (≈ 0.0668 µM); against Staphylococcus aureus [9], above 100 µg/mL. Besides, the MIC in the data set on Staphylococcus aureus [11] is above 100 µg/mL; against Haemophilus influenzae [12], 6.25 µg/mL (≈ 8.36 µM); in the data set with Haemophilus influenzae [13], 3.13 µg/mL (≈ 4.18 µM); against Staphylococcus aureus [14], 0.1 µg/mL (≈ 0.134 µM). The AUC was 30400 ng·h/mL in data set [19] and 1310 ng·h/mL in data set [20].
On to `CC[C@H]1OC(=O)[C@H](C)[C@@H](O[C@H]2C[C@@](C)(OC)[C@@H](O)[C@H](C)O2)[C@H](C)[C@@H](O[C@@H]2O[C@H](C)C[C@H](N(C)C)[C@H]2O)[C@](C)(O)C[C@@H](C)C(=O)[C@H](C)[C@@H](O)[C@]1(C)O` [ERYTHROMYCIN], for which the median effective dose (ED50) in the data set with Mus musculus [1] turned out to be 111 mg/kg; in the data set with Mus musculus [3], 56.6 mg/kg. In addition, the MIC in the data set on Streptococcus pneumoniae [6] turned out to be 0.1 µg/mL (≈ 0.136 µM); in the data set on Staphylococcus aureus [7], 0.2 µg/mL (≈ 0.273 µM).
